What was measured:
Apelin receptor [1] = target: T1, Apelin receptor (Homo sapiens, UniProt P35414); experiment: Displacement of [125I] [NIe75,Tyr77]Pyr-apelin-13 from YFP-tagged human APJ receptor expressed in HEK293 cells incubated for 1 hr by gamma counting analysis; format: cell-based
T1 sequence (P35414 whole entry): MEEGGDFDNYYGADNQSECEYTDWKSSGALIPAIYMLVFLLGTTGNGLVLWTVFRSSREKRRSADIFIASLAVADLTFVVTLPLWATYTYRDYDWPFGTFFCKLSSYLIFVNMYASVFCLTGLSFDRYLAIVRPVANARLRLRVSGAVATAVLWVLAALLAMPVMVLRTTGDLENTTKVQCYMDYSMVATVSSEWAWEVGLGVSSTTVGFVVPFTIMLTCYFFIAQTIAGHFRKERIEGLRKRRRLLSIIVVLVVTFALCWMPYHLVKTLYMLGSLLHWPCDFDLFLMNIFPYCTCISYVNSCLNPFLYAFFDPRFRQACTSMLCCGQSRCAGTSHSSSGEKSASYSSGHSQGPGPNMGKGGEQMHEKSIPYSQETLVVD

Apelin receptor [2] = target: T1, Apelin receptor; experiment: Agonist activity at human APJ receptor expressed in HEK293T cells co-expressing Galphai1 RlucII assessed as dissociation of Galphai1 from Gbetta/gamma subunit measured using coelenterazine luciferase substrate incubated for 5 mins by BRET assay; format: functional, cell-based, HEK293
Apelin receptor [3] = target: T1, Apelin receptor; experiment: Agonist activity at human APJ receptor expressed in HEK293T cells co-expressing PDZ-Rho-Gef-RLucll and rGFP-CAAX assessed as induction of recruitment of Galpha12 to cell membrane using coelenterazine luciferase substrate incubated for 5 mins by BRET assay; format: functional, cell-based, HEK293
Apelin receptor [4] = target: T1, Apelin receptor; experiment: Agonist activity at human APJ receptor expressed in HEK293 cells co-expressing Rlucll-beta-arrestin2 assessed as induction of beta-arrestin2 recruitment to receptor incubated for 30 mins by BRET assay; format: functional, cell-based
[5] = Stability in Sprague-Dawley rat plasma assessed as half life measured up to 24 hrs by UPLC-MS analysis; format: ADME, cell-free
Outline: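 Peptide (6 μL of 1 mM aqueous solution) incubated with 27 μL male Sprague-Dawley rat plasma at 37 °C. Time points 0, 1, 2, 4, 7, 24 h, or 0–120 min for labile peptides. Reaction quenched with acetonitrile-ethanol containing N,N-dimethylbenzamide internal standard, filtered, then UPLC-MS. t1/2 from one-phase exponential decay; at least three experiments.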

Row | Ki (Apelin receptor [1]) | EC50 (Apelin receptor [2]) | EC50 (Apelin receptor [3]) | EC50 (Apelin receptor [4]) | half-life [5] | Ki (Apelin receptor [1]; hek293) | EC50 (Apelin receptor [2]; hek293) | EC50 (Apelin receptor [3]; hek293) | EC50 (Apelin receptor [4]; hek293) | Compound
1 | 6.1 nM | 6.4 nM | 63 nM | 192 nM | – | – | – | – | – | CCCC[C@H](NC(=O)[C@@H]1CCCN1C(=O)CNC(=O)[C@H](CCCCN)NC(=O)[C@H](Cc1cnc[nH]1)NC(=O)[C@H](CO)NC(=O)[C@H](CC(C)C)NC(=O)[C@H](CCCNC(=N)N)NC(=O)[C@@H]1CCCN1C(=O)[C@H](CCCNC(=N)N)NC(=O)[C@@H]1CCC(=O)N1)C(=O)N1CCC[C@H]1C(=O)N1C[C@@H](OCc2ccccc2)C[C@@H]1C(=O)O
2 | 1.6 nM | 16 nM | 111 nM | 361 nM | – | – | – | – | – | CCCC[C@H](NC(=O)[C@@H]1CCCN1C(=O)CNC(=O)[C@H](CCCCN)NC(=O)[C@H](Cc1cnc[nH]1)NC(=O)[C@H](CO)NC(=O)[C@H](CC(C)C)NC(=O)[C@H](CCCNC(=N)N)NC(=O)[C@@H]1CCCN1C(=O)[C@H](CCCNC(=N)N)NC(=O)[C@@H]1CCC(=O)N1)C(=O)N1CCC[C@H]1C(=O)N[C@H](Cc1cc(C2CCCC2)c(O)c(C2CCCC2)c1)C(=O)O
3 | 0.37 nM | 1 nM | 108 nM | 40 nM | – | – | – | – | – | CCCC[C@H](NC(=O)[C@@H]1CCCN1C(=O)CNC(=O)[C@H](CCCCN)NC(=O)[C@H](Cc1cnc[nH]1)NC(=O)[C@H](CO)NC(=O)[C@H](CC(C)C)NC(=O)[C@H](CCCNC(=N)N)NC(=O)[C@@H]1CCCN1C(=O)[C@H](CCCNC(=N)N)NC(=O)[C@@H]1CCC(=O)N1)C(=O)N1CCC[C@H]1C(=O)N[C@H](C(=O)O)C(C)c1ccccc1 (stereo partly drawn)
4 | 0.41 nM | 5.7 nM | 53 nM | 69 nM | – | – | – | – | – | CCCC[C@H](NC(=O)[C@@H]1CCCN1C(=O)CNC(=O)[C@H](CCCCN)NC(=O)[C@H](Cc1cnc[nH]1)NC(=O)[C@H](CO)NC(=O)[C@H](CC(C)C)NC(=O)[C@H](CCCNC(=N)N)NC(=O)[C@@H]1CCCN1C(=O)[C@H](CCCNC(=N)N)NC(=O)[C@@H]1CCC(=O)N1)C(=O)N1CCC[C@H]1C(=O)N[C@H](Cc1ccc(OCc2ccccc2)c(C2CCCC2)c1)C(=O)O
5 | 4.3 nM | 6.8 nM | 481 nM | 311 nM | – | – | – | – | – | CCCC[C@H](NC(=O)[C@@H]1CCCN1C(=O)CNC(=O)[C@H](CCCCN)NC(=O)[C@H](Cc1cnc[nH]1)NC(=O)[C@H](CO)NC(=O)[C@H](CC(C)C)NC(=O)[C@H](CCCNC(=N)N)NC(=O)[C@@H]1CCCN1C(=O)[C@H](CCCNC(=N)N)NC(=O)[C@@H]1CCC(=O)N1)C(=O)N1CCC[C@H]1C(=O)N[C@H]1Cc2c([nH]c3ccccc23)CN(CC(=O)O)C1=O
6 | 0.07 nM | 1 nM | 23 nM | 10 nM | 48 min | – | – | – | – | CCCC[C@H](NC(=O)[C@@H]1CCCN1C(=O)CNC(=O)[C@H](CCCCN)NC(=O)[C@H](Cc1cnc[nH]1)NC(=O)[C@H](CO)NC(=O)[C@H](CC(C)C)NC(=O)[C@H](CCCNC(=N)N)NC(=O)[C@@H]1CCCN1C(=O)[C@H](CCCNC(=N)N)NC(=O)[C@@H]1CCC(=O)N1)C(=O)N1CCC[C@H]1C(=O)N1Cc2ccccc2C[C@@H]1C(=O)O
7 | 0.04 nM | 1.5 nM | 10 nM | 19 nM | 30 min | – | – | – | – | CCCC[C@H](NC(=O)[C@@H]1CCCN1C(=O)CNC(=O)[C@H](CCCCN)NC(=O)[C@H](Cc1cnc[nH]1)NC(=O)[C@H](CO)NC(=O)[C@H](CC(C)C)NC(=O)[C@H](CCCNC(=N)N)NC(=O)[C@@H]1CCCN1C(=O)[C@H](CCCNC(=N)N)NC(=O)[C@@H]1CCC(=O)N1)C(=O)N1CCC[C@H]1C(=O)NC(Cc1ccccc1)(Cc1ccccc1)C(=O)O
8 | 1.7 nM | 6.4 nM | 74 nM | 221 nM | – | – | – | – | – | CCCC[C@H](NC(=O)[C@@H]1CCCN1C(=O)CNC(=O)[C@H](CCCCN)NC(=O)[C@H](Cc1cnc[nH]1)NC(=O)[C@H](CO)NC(=O)[C@H](CC(C)C)NC(=O)[C@H](CCCNC(=N)N)NC(=O)[C@@H]1CCCN1C(=O)[C@H](CCCNC(=N)N)NC(=O)[C@@H]1CCC(=O)N1)C(=O)N1CCC[C@H]1C(=O)N[C@H]1Cc2c(ccc3ccccc23)CN(CC(=O)O)C1=O
9 | – | – | – | – | – | 0.35 nM | 2.1 nM | 21 nM | 64 nM | CCCC[C@H](NC(=O)[C@@H]1CCCN1C(=O)CNC(=O)[C@H](CCCCN)NC(=O)[C@H](Cc1cnc[nH]1)NC(=O)[C@H](CO)NC(=O)[C@H](CC(C)C)NC(=O)[C@H](CCCNC(=N)N)NC(=O)[C@@H]1CCCN1C(=O)[C@H](CCCNC(=N)N)NC(=O)[C@@H]1CCC(=O)N1)C(=O)N1CCC[C@H]1C(=O)N[C@H](Cc1ccc(-c2ccccc2)cc1)C(=O)O
10 | 1 nM | 19 nM | 11 nM | 571 nM | – | – | – | – | – | CCCC[C@H](NC(=O)[C@@H]1CCCN1C(=O)CNC(=O)[C@H](CCCCN)NC(=O)[C@H](Cc1cnc[nH]1)NC(=O)[C@H](CO)NC(=O)[C@H](CC(C)C)NC(=O)[C@H](CCCNC(=N)N)NC(=O)[C@@H]1CCCN1C(=O)[C@H](CCCNC(=N)N)NC(=O)[C@@H]1CCC(=O)N1)C(=O)N1CCC[C@H]1C(=O)N[C@@](C)(Cc1ccc(OCc2ccccc2)cc1)C(=O)O
11 | 0.36 nM | 2.4 nM | 67 nM | 69 nM | – | – | – | – | – | CCCC[C@H](NC(=O)[C@@H]1CCCN1C(=O)CNC(=O)[C@H](CCCCN)NC(=O)[C@H](Cc1cnc[nH]1)NC(=O)[C@H](CO)NC(=O)[C@H](CC(C)C)NC(=O)[C@H](CCCNC(=N)N)NC(=O)[C@@H]1CCCN1C(=O)[C@H](CCCNC(=N)N)NC(=O)[C@@H]1CCC(=O)N1)C(=O)N1CCC[C@H]1C(=O)N[C@H](C(=O)O)C(C)(C)c1ccccc1
12 | 0.19 nM | 3.4 nM | 22 nM | 45 nM | – | – | – | – | – | CCCC[C@H](NC(=O)[C@@H]1CCCN1C(=O)CNC(=O)[C@H](CCCCN)NC(=O)[C@H](Cc1cnc[nH]1)NC(=O)[C@H](CO)NC(=O)[C@H](CC(C)C)NC(=O)[C@H](CCCNC(=N)N)NC(=O)[C@@H]1CCCN1C(=O)[C@H](CCCNC(=N)N)NC(=O)[C@@H]1CCC(=O)N1)C(=O)N1CCC[C@H]1C(=O)N1Cc2cc(OCc3ccccc3)ccc2C[C@@H]1C(=O)O
13 | – | – | – | – | – | 0.02 nM | 0.5 nM | 11 nM | 14 nM | CCCC[C@H](NC(=O)[C@@H]1CCCN1C(=O)CNC(=O)[C@H](CCCCN)NC(=O)[C@H](Cc1cnc[nH]1)NC(=O)[C@H](CO)NC(=O)[C@H](CC(C)C)NC(=O)[C@H](CCCNC(=N)N)NC(=O)[C@@H]1CCCN1C(=O)[C@H](CCCNC(=N)N)NC(=O)[C@@H]1CCC(=O)N1)C(=O)N1CCC[C@H]1C(=O)N[C@H](Cc1ccc(OCc2ccccc2)cc1)C(=O)O
14 | – | – | – | – | – | 0.31 nM | 1.4 nM | 24 nM | 47 nM | CCCC[C@H](NC(=O)[C@@H]1CCCN1C(=O)CNC(=O)[C@H](CCCCN)NC(=O)[C@H](Cc1cnc[nH]1)NC(=O)[C@H](CO)NC(=O)[C@H](CC(C)C)NC(=O)[C@H](CCCNC(=N)N)NC(=O)[C@@H]1CCCN1C(=O)[C@H](CCCNC(=N)N)NC(=O)[C@@H]1CCC(=O)N1)C(=O)N1CCC[C@H]1C(=O)N[C@H](Cc1cccc(-c2ccccc2)c1)C(=O)O
15 | 0.37 nM | 4.3 nM | – | 94 nM | – | – | – | – | – | CCCC[C@H](NC(=O)[C@@H]1CCCN1C(=O)CNC(=O)[C@H](CCCCN)NC(=O)[C@H](Cc1cnc[nH]1)NC(=O)[C@H](CO)NC(=O)[C@H](CC(C)C)NC(=O)[C@H](CCCNC(=N)N)NC(=O)[C@@H]1CCCN1C(=O)[C@H](CCCNC(=N)N)NC(=O)[C@@H]1CCC(=O)N1)C(=O)N[C@H](Cc1ccc2ccccc2c1)C(=O)N1Cc2ccccc2C[C@@H]1C(=O)O
16 | 4.2 nM | 17 nM | 48 nM | 454 nM | – | – | – | – | – | CCCC[C@H](NC(=O)[C@@H]1CCCN1C(=O)CNC(=O)[C@H](CCCCN)NC(=O)[C@H](Cc1cnc[nH]1)NC(=O)[C@H](CO)NC(=O)[C@H](CC(C)C)NC(=O)[C@H](CCCNC(=N)N)NC(=O)[C@@H]1CCCN1C(=O)[C@H](CCCNC(=N)N)NC(=O)[C@@H]1CCC(=O)N1)C(=O)N1CC[C@H](c2ccccc2)[C@@H]1C(=O)N[C@@H](Cc1ccccc1)C(=O)O
17 | 9.7 nM | 9.6 nM | 67 nM | 142 nM | – | – | – | – | – | CCCC[C@H](NC(=O)[C@@H]1CCCN1C(=O)CNC(=O)[C@H](CCCCN)NC(=O)[C@H](Cc1cnc[nH]1)NC(=O)[C@H](CO)NC(=O)[C@H](CC(C)C)NC(=O)[C@H](CCCNC(=N)N)NC(=O)[C@@H]1CCCN1C(=O)[C@H](CCCNC(=N)N)NC(=O)[C@@H]1CCC(=O)N1)C(=O)N1Cc2ccccc2C[C@@H]1C(=O)N[C@@H](Cc1ccccc1)C(=O)O
18 | – | – | – | – | – | 0.46 nM | 3.8 nM | 45 nM | 106 nM | CCCC[C@H](NC(=O)[C@@H]1CCCN1C(=O)CNC(=O)[C@H](CCCCN)NC(=O)[C@H](Cc1cnc[nH]1)NC(=O)[C@H](CO)NC(=O)[C@H](CC(C)C)NC(=O)[C@H](CCCNC(=N)N)NC(=O)[C@@H]1CCCN1C(=O)[C@H](CCCNC(=N)N)NC(=O)[C@@H]1CCC(=O)N1)C(=O)N1CCC[C@H]1C(=O)N[C@H](Cc1cccc(OCc2ccccc2)c1)C(=O)O

Reference: ChEMBL document CHEMBL4808162, “Constraining the Side Chain of C-Terminal Amino Acids in Apelin-13 Greatly Increases Affinity, Modulates Signaling, and Improves the Pharmacokinetic Profile” (J Med Chem, 2021)
